PMC6122986 (The Journal of Cell Biology, 2018)

Tests used:
[1] = biological target: FITC-labeled NOD "PT" motif-1 peptide (Drosophila melanogaster); experiment: MST
[2] = tested on: MTs in Drosophila S2 cells; experiment: Plus end-directed motility on MTs in cells; assay type: cell-based; settings: TIRF microscopy, interphase S2 cells
Procedure, shortened: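 Live TIRF imaged mCherry-tagged constructs on cortical MTs of interphase S2 cells. Cells were plated on concanavalin A-coated glass after 16–18 h CuSO4 induction at 500 µM (high) or 25 µM (low). Frames were taken every 1 s (single colour) or 2 s (dual colour, with GFP-α-tubulin). Velocities came from manually tracking motile puncta, with kymographs for direction.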

[3] = tested on: MTs in Drosophila S2 cells; experiment: MT association / localization in Drosophila S2 cells by live cell imaging; assay type: cell-based; settings: fixation with paraformaldehyde and permeabilization with detergent
Procedure, shortened: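 Drosophila S2 cells were grown in Schneider's medium with 10% heat-inactivated FBS at 25°C. Lines stably expressing C-terminally mCherry-tagged NOD truncations from a copper-inducible pMT vector were selected with blasticidin and/or hygromycin. Expression was induced with 500 µM or 25 µM CuSO4 for 16–18 h. Cells were imaged live on concanavalin A-coated glass and MT association scored as weak or strong. Retention was also checked after paraformaldehyde fixation and detergent permeabilization.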

Kd [1]	Molecule	motility on MTs in cells (in words) [2]	MT localization upon fixation (in words) [3]
725 nM	Drosophila GST-EB1 (natural protein) MAVNVYSTNVTSENLSRHDMLAWVNDCLQSQFSKIEELCTGAAYCQFMDMLFPNSVPVKRVKFRTNLEHEYIQNFKILQAGFKKMSVDKIIPIDKLVKGRFQDNFEFLQWFKKFFDANYDGRDYDASAVREGAPMGFGSGAVKSLPGTAASGVSSSYRRGPSATTRPAMTSAVKPISKVLPRTNNAAPASRINACANSTGTVKKNDVSNSVNNQQIEEMSNQVMDMRINLEGLEKERDFYFSKLRDIEILCQEADDAEAHPIIQKILDILYATEDGFAPPDDAPPEDEEY		
	NOD485: NOD truncation (1–485) that encompasses the motor domain and the noncanonical neck extension region (protein, UniProt P18105 1-485, looked up, fragment) MEGAKLSAVRIAVREAPYRQFLGRREPSVVQFPPWSDGKSLIVDQNEFHFDHAFPATISQDEMYQALILPLVDKLLEGFQCTALAYGQTGTGKSYSMGMTPPGEILPEHLGILPRALGDIFERVTARQENNKDAIQVYASFIEIYNEKPFDLLGSTPHMPMVAARCQRCTCLPLHSQADLHHILELGTRNRRVRPTNMNSNSSRSHAIVTIHVKSKTHHSRMNIVDLAGSEGVRRTGHEGVARQEGVNINLGLLSINKVVMSMAAGHTVIPYRDSVLTTVLQASLTAQSYLTFLACISPHQCDLSETLSTLRFGTSAKKLRLNPMQVARQKQSLAARTTHVFRQALCTSTAIKSNAANHNSIVVPKSKYSTTKPLSAVLHRTRSELGMTPKAKKRARELLELEETTLELSSIHIQDSSLSLLGFHSDSDKDRHLMPPPTGQEPRQASSQNSTLMGIVEETEPKESSKVQQSMVAPTVPTTVRCQL	motility was not obvious	significantly reduced upon fixation
